Converted amounts (≈) assume the structure as drawn. The source made the active and inactive calls. The calls are words filed in the database; no cut-off is given here.
Tests used:
[1] = Inhibition of Candida albicans SC5314 FAS by spectrophotometry
Fatty acid synthase = Fatty acid synthase (Homo sapiens, UniProt P49327); assay: Inhibition of FAS in human ZR-75-1 cells by spectrophotometry; assay type: cell-based
Candida albicans [2] = assay: Antifungal activity against Candida albicans by microdilution spectrophotometric method; assay type: functional
Candida albicans [3] = assay: Antifungal activity against Candida albicans by microdilution spectrophotometric method in presence of mysteric acid; assay type: functional
Summary of the method: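 Growth inhibition of C. albicans in a medium supplemented with 1.0% Tween 40 and 0.03% mysteric acid (long-chain fatty acids).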

Candida albicans [4] = assay: Antifungal activity against Candida albicans assessed as clear zone of inhibition by disk diffusion assay; assay type: functional
Summary of the method: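 Disk diffusion on C. albicans; the zone of inhibition is measured in mm.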

Candida albicans [5] = assay: Antifungal activity against Candida albicans after 24 hrs; assay type: functional
Summary of the method: (§1)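 Minimum inhibitory concentration against clinical isolates, read at 24 h and at 48 h. Isolates tested: C. albicans 4, C. tropicalis 1, C. lusitaniae 3, C. guilliermondii 1, C. krusei 3, C. glabrata 3, C. parapsilosis 4, C. dubliniensis 2, S. cerevisiae 4, Cryptococcus neoformans 2, Cryptococcus laurentii 2.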

Candida albicans [6] = assay: Antifungal activity against Candida albicans after 48 hrs; assay type: functional; summary of the method: as §1
Clavispora lusitaniae [7] = assay: Antifungal activity against Candida lusitaniae after 24 hrs; assay type: functional; summary of the method: as §1
Clavispora lusitaniae [8] = assay: Antifungal activity against Candida lusitaniae after 48 hrs; assay type: functional; summary of the method: as §1
[9] = system: Meyerozyma guilliermondii; assay: Antifungal activity against Candida guilliermondii after 24 hrs; assay type: functional; summary of the method: as §1
[10] = system: Meyerozyma guilliermondii; assay: Antifungal activity against Candida guilliermondii after 48 hrs; assay type: functional; summary of the method: as §1
Pichia kudriavzevii [11] = assay: Antifungal activity against Candida krusei after 24 hrs; assay type: functional; summary of the method: as §1
Pichia kudriavzevii [12] = assay: Antifungal activity against Candida krusei after 48 hrs; assay type: functional; summary of the method: as §1
Nakaseomyces glabratus [13] = assay: Antifungal activity against Candida glabrata after 24 hrs; assay type: functional; summary of the method: as §1
Nakaseomyces glabratus [14] = assay: Antifungal activity against Candida glabrata after 48 hrs; assay type: functional; summary of the method: as §1
Candida parapsilosis [15] = assay: Antifungal activity against Candida parapsilosis after 24 hrs; assay type: functional; settings: Lodderomyces parapsilosis; summary of the method: as §1
Candida parapsilosis [16] = assay: Antifungal activity against Candida parapsilosis after 48 hrs; assay type: functional; settings: Lodderomyces parapsilosis; summary of the method: as §1
Candida dubliniensis [17] = assay: Antifungal activity against Candida dubliniensis after 24 hrs; assay type: functional; summary of the method: as §1
Candida dubliniensis [18] = assay: Antifungal activity against Candida dubliniensis after 48 hrs; assay type: functional; summary of the method: as §1
Saccharomyces cerevisiae [19] = assay: Antifungal activity against Saccharomyces cerevisiae after 24 hrs; assay type: functional; summary of the method: as §1
Saccharomyces cerevisiae [20] = assay: Antifungal activity against Saccharomyces cerevisiae after 48 hrs; assay type: functional; summary of the method: as §1
Cryptococcus neoformans [21] = assay: Antifungal activity against Cryptococcus neoformans after 24 hrs; assay type: functional; summary of the method: as §1
Cryptococcus neoformans [22] = assay: Antifungal activity against Cryptococcus neoformans after 48 hrs; assay type: functional; summary of the method: as §1
Papiliotrema laurentii [23] = assay: Antifungal activity against Cryptococcus laurentii after 24 hrs; assay type: functional; summary of the method: as §1
Papiliotrema laurentii [24] = assay: Antifungal activity against Cryptococcus laurentii after 48 hrs; assay type: functional; summary of the method: as §1
Candida albicans [25] = assay: Antifungal activity against Candida albicans assessed as hazy zone of inhibition by disk diffusion assay; assay type: functional
Summary of the method: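 Disk diffusion on C. albicans; the zone of growth inhibition around the disk is read and reported as diameter in mm.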

Candida tropicalis [26] = assay: Antifungal activity against Candida tropicalis after 24 hrs; assay type: functional; summary of the method: as §1
Candida tropicalis [27] = assay: Antifungal activity against Candida tropicalis after 48 hrs; assay type: functional; summary of the method: as §1

Fatty acid synthase, sequence (P49327 whole entry): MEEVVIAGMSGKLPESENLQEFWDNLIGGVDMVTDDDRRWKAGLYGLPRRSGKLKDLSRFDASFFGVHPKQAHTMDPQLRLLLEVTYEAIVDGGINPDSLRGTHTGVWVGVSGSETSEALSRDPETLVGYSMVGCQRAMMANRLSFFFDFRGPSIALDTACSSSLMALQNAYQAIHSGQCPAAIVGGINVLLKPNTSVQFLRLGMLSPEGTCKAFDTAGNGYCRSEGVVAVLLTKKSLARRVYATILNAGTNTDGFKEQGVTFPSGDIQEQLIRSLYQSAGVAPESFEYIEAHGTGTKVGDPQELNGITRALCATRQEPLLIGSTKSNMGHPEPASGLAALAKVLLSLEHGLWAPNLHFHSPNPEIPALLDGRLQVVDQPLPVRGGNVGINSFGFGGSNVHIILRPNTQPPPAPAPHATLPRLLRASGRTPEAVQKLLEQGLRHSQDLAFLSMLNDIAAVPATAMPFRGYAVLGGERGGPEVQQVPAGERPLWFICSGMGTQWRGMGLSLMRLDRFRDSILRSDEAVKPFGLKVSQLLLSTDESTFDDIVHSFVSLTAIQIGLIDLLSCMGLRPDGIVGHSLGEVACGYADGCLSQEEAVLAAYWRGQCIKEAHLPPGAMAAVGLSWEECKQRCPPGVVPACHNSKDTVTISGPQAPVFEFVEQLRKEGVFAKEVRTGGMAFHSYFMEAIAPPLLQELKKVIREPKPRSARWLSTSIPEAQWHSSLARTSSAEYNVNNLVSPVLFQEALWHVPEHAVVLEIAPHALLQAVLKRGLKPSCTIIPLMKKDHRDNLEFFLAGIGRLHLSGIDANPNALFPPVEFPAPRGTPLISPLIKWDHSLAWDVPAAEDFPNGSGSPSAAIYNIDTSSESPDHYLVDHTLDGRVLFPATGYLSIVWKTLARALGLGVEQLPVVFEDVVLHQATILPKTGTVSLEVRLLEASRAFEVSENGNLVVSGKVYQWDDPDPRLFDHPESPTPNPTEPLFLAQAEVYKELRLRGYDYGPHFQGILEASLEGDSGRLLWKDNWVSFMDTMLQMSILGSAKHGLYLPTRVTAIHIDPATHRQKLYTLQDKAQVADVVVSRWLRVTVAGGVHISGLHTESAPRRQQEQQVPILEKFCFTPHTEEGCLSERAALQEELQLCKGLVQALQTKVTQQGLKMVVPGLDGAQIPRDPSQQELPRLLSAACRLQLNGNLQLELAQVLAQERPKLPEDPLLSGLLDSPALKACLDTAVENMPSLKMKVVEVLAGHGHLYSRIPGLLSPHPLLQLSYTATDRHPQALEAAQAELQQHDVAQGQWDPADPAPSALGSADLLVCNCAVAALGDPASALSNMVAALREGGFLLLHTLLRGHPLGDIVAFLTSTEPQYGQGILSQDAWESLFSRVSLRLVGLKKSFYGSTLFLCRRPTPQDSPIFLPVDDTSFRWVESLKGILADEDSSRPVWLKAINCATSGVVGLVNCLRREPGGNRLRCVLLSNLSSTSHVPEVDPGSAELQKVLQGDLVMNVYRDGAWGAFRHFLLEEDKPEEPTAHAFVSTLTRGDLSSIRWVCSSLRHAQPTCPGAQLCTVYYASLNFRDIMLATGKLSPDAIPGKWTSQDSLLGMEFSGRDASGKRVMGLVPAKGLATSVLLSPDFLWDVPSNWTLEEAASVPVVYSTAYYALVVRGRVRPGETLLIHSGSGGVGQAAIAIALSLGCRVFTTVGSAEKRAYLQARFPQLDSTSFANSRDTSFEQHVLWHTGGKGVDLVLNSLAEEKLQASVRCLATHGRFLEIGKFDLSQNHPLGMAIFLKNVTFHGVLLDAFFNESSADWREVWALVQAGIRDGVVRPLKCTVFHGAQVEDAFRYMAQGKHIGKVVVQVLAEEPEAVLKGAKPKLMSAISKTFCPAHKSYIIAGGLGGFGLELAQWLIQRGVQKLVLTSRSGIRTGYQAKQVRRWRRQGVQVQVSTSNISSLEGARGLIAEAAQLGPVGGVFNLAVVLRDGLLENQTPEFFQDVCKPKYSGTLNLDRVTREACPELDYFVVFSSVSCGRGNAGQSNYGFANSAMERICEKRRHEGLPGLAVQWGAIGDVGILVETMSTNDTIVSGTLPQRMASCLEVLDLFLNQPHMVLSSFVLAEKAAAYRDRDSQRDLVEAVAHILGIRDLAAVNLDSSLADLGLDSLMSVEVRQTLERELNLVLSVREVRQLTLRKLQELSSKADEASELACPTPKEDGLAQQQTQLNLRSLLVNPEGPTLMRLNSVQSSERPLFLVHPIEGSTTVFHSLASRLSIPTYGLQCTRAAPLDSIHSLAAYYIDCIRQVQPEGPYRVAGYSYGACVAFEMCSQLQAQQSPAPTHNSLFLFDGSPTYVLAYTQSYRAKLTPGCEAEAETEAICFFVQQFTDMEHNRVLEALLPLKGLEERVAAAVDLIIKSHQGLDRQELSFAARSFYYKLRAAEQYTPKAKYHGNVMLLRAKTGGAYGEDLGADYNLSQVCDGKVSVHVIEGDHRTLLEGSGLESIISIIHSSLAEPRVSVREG

## C/C=C/C=C/C=C/C1=CC2=CC(=O)[C@](C)(OC(=O)C[C@H](C)O)C(=O)C23OC3O1 (stereo not given in full)
[1]
  IC50: 160 µg/mL (≈ 414 µM)
Fatty acid synthase
  IC50: > 2590 µM
Candida albicans [2]
  MFC: 25 µg/mL (≈ 64.7 µM)
  MIC: 6.25 µg/mL (≈ 16.2 µM)
Candida albicans [3]
  MIC: 50 µg/mL
Candida albicans [4]
  inhibition zone (IZ): 8 mm
Candida albicans [5]
  MIC: 3.9 µg/mL (≈ 10.1 µM)
Candida albicans [6]
  MIC: 7.8 µg/mL (≈ 20.2 µM)
Clavispora lusitaniae [7]
  MIC: 8.3 µg/mL (≈ 21.5 µM)
Clavispora lusitaniae [8]
  MIC: 37.5 µg/mL (≈ 97 µM)
[9]
  MIC: < 1.6 µg/mL
[10]
  MIC: 1.6 µg/mL (≈ 4.14 µM)
Pichia kudriavzevii [11]
  MIC: 12.5 µg/mL (≈ 32.3 µM)
Pichia kudriavzevii [12]
  MIC: 25 µg/mL (≈ 64.7 µM)
Nakaseomyces glabratus [13]
  MIC: 29.2 µg/mL (≈ 75.6 µM)
Nakaseomyces glabratus [14]
  MIC: 83.3 µg/mL (≈ 216 µM)
Candida parapsilosis [15]
  MIC: 15.6 µg/mL (≈ 40.4 µM)
Candida parapsilosis [16]
  MIC: 62.5 µg/mL (≈ 162 µM)
Candida dubliniensis [17]
  MIC: 9.4 µg/mL (≈ 24.3 µM)
Candida dubliniensis [18]
  MIC: 18.8 µg/mL (≈ 48.7 µM)
Saccharomyces cerevisiae [19]
  MIC: 5.9 µg/mL (≈ 15.3 µM)
Saccharomyces cerevisiae [20]
  MIC: 20.3 µg/mL (≈ 52.5 µM)
Cryptococcus neoformans [21]
  MIC: 25 µg/mL (≈ 64.7 µM)
Cryptococcus neoformans [22]
  MIC: 3.12 µg/mL (≈ 8.07 µM)
Papiliotrema laurentii [23]
  Activity: Active
Papiliotrema laurentii [24]
  MIC: 6.25 µg/mL (≈ 16.2 µM)

## C/C=C/C/C=C/CCC(=O)[C@H]1O[C@H]1C(N)=O [CERULENIN]
[1]
  IC50: 0.5 µg/mL (≈ 2.24 µM)
Fatty acid synthase
  IC50: 2.24 µM
Candida albicans [2]
  MFC: 5 µg/mL (≈ 22.4 µM)
  MIC: 5 µg/mL (≈ 22.4 µM)
Candida albicans [3]
  MIC: > 1000 µg/mL
Candida albicans [25]
  inhibition zone (IZ): 20 mm

## C/C=C/C=C/C=C/C1=CC2=CC(=O)[C@](C)(OC(=O)C[C@H](C)O)C(=O)C2=CO1
[1]
  IC50: 250 µg/mL (≈ 675 µM)
Fatty acid synthase
  IC50: > 2700 µM
Candida albicans [2]
  MFC: 6.25 µg/mL (≈ 16.9 µM)
  MIC: 3.13 µg/mL (≈ 8.45 µM)
Candida albicans [3]
  MIC: 50 µg/mL
Candida albicans [4]
  inhibition zone (IZ): 10 mm
Candida albicans [5]
  MIC: 7.8 µg/mL (≈ 21.1 µM)
Candida albicans [6]
  MIC: 7.8 µg/mL (≈ 21.1 µM)
Candida tropicalis [26]
  MIC: 6.25 µg/mL (≈ 16.9 µM)
Candida tropicalis [27]
  MIC: 6.25 µg/mL (≈ 16.9 µM)
Clavispora lusitaniae [7]
  MIC: 16.3 µg/mL (≈ 44 µM)
Clavispora lusitaniae [8]
  MIC: 41.6 µg/mL (≈ 112 µM)
[9]
  MIC: < 1.6 µg/mL
[10]
  MIC: 1.6 µg/mL (≈ 4.32 µM)
Pichia kudriavzevii [11]
  MIC: 25 µg/mL (≈ 67.5 µM)
Pichia kudriavzevii [12]
  MIC: 50 µg/mL (≈ 135 µM)
Nakaseomyces glabratus [13]
  MIC: 25 µg/mL (≈ 67.5 µM)
Nakaseomyces glabratus [14]
  MIC: 50 µg/mL (≈ 135 µM)
Candida parapsilosis [15]
  MIC: 14.8 µg/mL (≈ 40 µM)
Candida parapsilosis [16]
  MIC: 50 µg/mL (≈ 135 µM)
Candida dubliniensis [17]
  MIC: 12.5 µg/mL (≈ 33.7 µM)
Candida dubliniensis [18]
  MIC: 12.5 µg/mL (≈ 33.7 µM)
Saccharomyces cerevisiae [19]
  MIC: 8.2 µg/mL (≈ 22.1 µM)
Saccharomyces cerevisiae [20]
  MIC: 25 µg/mL (≈ 67.5 µM)
Cryptococcus neoformans [21]
  MIC: < 1.6 µg/mL
Cryptococcus neoformans [22]
  MIC: < 1.6 µg/mL
Papiliotrema laurentii [23]
  MIC: < 1.6 µg/mL
Papiliotrema laurentii [24]
  MIC: < 1.6 µg/mL

From ChEMBL document CHEMBL1146563, “CT2108A and B: New fatty acid synthase inhibitors as antifungal agents” (J Nat Prod, 2003)
